Cytotoxicity data for 96 molecules are collected here from ChEMBL document CHEMBL4513216, “Probing the Open Global Health Chemical Diversity Library for Multistage-Active Starting Points for Next-Generation Antimalarials” (ACS Infect Dis, 2020).

A short description of this data set: Toxicity liver stage against HepG2, at 10uM. The data set is classed as cell-based. The note with it: human, HepG2-A16-CD81EGFP cells; read-out: INHIBITION
Also noted: test concentration 10 uM, cell line HepG2-A16-CD81EGFP. A digest of the protocol: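 Uninfected HepG2-A16-CD81EGFP cells, 3 × 10^3 per well, 1536-well, plated on prespotted compound at 10 μM final, parasite-free screening media added to match infected plates; puromycin 10 μM positive, DMSO 0.5% negative; run in parallel with 48 h PbLuc assay at 37 °C, 5% CO2; viability by CellTiter-Glo luminescence, normalized to controls.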
With `N#Cc1c(-c2ccccc2)csc1N`, the cytotoxicity at 10 µM turned out to be 2.42%.

Regarding `c1ccc2c(c1)COC1(CCCC1)N2`, the cytotoxicity at 10 µM came to 10.4%.

Regarding `CCCN(CCC)CCNc1c(-c2ccccc2)c(=O)c1=O`, the cytotoxicity at 10 µM was -82.1%.

Take `CCCS(=O)(=O)N1CC(=O)N(Cc2cccc(OC)c2OC)CC(O)C1` (stereo unspecified): the cytotoxicity at 10 µM is -12.9%.

Consider `Cc1cc(CN2CCC(CNS(=O)(=O)c3ccc(C)s3)CC2)c(C)o1`, for which the cytotoxicity at 10 µM was 3.39%.

Regarding `Cc1ccccc1C(=O)N1CC2(COC(C)(C)OC2)C1`, the cytotoxicity at 10 µM was found to be 4.56%.

As for `COc1cccc(CN2C[C@H]3CCNCC[C@H]3S2(=O)=O)c1`, the cytotoxicity at 10 µM is -8.81%.

Turning to `c1csc(CN2C[C@H]3CCC[C@@]3(COCC3CCOCC3)C2)n1`, the cytotoxicity at 10 µM was -1.99%.

As to `CCn1nc(C)c2c1cnn2CC(=O)NC(C)c1cccc(OC)c1` (stereo unspecified), the cytotoxicity at 10 µM stood at 25.8%.

On to `CC(=O)N[C@@H]1CN(C(=O)CC2CC2)C[C@H]1O`, for which the cytotoxicity at 10 µM was -7.1%.

For the molecule `CC(=O)N1CCC(c2cnc(-c3c(C)n[nH]c3C)cn2)CC1`, the cytotoxicity at 10 µM was -17.1%.

With `C[C@H](NC(=O)C1CC1)c1nc2cc(-c3ccc(F)cc3)ncn2n1`, the cytotoxicity at 10 µM is -23%.

`CC(C)(C)C(=O)N1CCCC(c2ncncc2-c2ccncc2)C1` (stereo unspecified): the cytotoxicity at 10 µM was 4.03%.

As to `COCC(=O)N1CCC(c2cc3n(n2)[C@@H](C(F)(F)F)C[C@@H](C)N3)CC1`, the cytotoxicity at 10 µM is -26.5%.

With `CCC(=O)N1CCC(Cc2cc(Nc3ncccn3)ncn2)CC1`, the cytotoxicity at 10 µM was -4.05%.

In the case of `O=C(c1ccc(Cl)cc1)N1CCn2c(nn(-c3ccncc3)c2=O)C1`, the cytotoxicity at 10 µM came out at 27.5%.

`CN(C(=O)CSc1ncc[nH]1)c1ccccc1`: the cytotoxicity at 10 µM worked out at 11.1%.

On to `O=c1cc(CN(CCO)C2CC2)nc2ccc(Cl)cn12`, for which the cytotoxicity at 10 µM stood at 14.7%.

Consider `Cc1nc(NS(=O)(=O)c2cc(C)c(Br)cc2C)no1`, for which the cytotoxicity at 10 µM is 5.42%.

On to `Cc1ncc(CNC(CCO)C2CCCCC2)s1` (stereo unspecified), for which the cytotoxicity at 10 µM was -48.7%.

As for `O=C(c1ccccc1)N1CCN(C2CCc3ccc(F)cc32)CC1` (stereo unspecified), the cytotoxicity at 10 µM amounted to 11.1%.

Turning to `COc1ccc(OC)c(C(=O)Nc2cccnc2-n2cncn2)c1`, the cytotoxicity at 10 µM is -17%.

Consider `Cc1nc(-c2ccc(S(=O)(=O)N3CCSCC3)cc2)co1`, for which the cytotoxicity at 10 µM came to 5.18%.

`N#Cc1cccc(-c2ncnn2CC2(O)CCCCC2)c1`: the cytotoxicity at 10 µM is 8.83%.

For `Cc1noc(CCCC(=O)N2CCCCC2CNS(C)(=O)=O)n1` (stereo unspecified), the cytotoxicity at 10 µM is -0.88%.

On to `Cn1cccc1CNCc1nnc2n1CCCC2C(F)(F)F` (stereo unspecified), for which the cytotoxicity at 10 µM was -7.53%.

Turning to `CCOc1ccccc1NC(C)C(=O)N(C)Cc1cccc(F)c1` (stereo unspecified), the cytotoxicity at 10 µM worked out at 12.1%.

Consider `O=C(CCc1ccncc1)N1CCc2cc(Cl)cc(Cl)c2C1`, for which the cytotoxicity at 10 µM was -24.3%.

Consider `c1nc(N2CCOC(Cn3cncn3)C2)c2sccc2n1` (stereo unspecified), for which the cytotoxicity at 10 µM stood at 16.7%.

With `Cc1cc2cc(CNC3CCN(S(C)(=O)=O)CC3)oc2cc1C`, the cytotoxicity at 10 µM is -0.779%.

For the molecule `Cc1ncsc1CNCC(C)c1nc2ccccc2o1` (stereo unspecified), the cytotoxicity at 10 µM was 4.17%.

With `CCN1CCN(c2ccc(C(=O)NC(C)CCOC)cc2)CC1` (stereo unspecified), the cytotoxicity at 10 µM turned out to be 8.7%.

With `Cc1ccccc1CS(=O)(=O)CC(=O)N(C)Cc1ccccc1`, the cytotoxicity at 10 µM is 2.84%.

As to `COCc1nc(C(=O)N2CCN(Cc3cc(C)on3)CC2)cs1`, the cytotoxicity at 10 µM was -15%.

On to `Cc1nc(C)c(CCNc2ccc(S(N)(=O)=O)cc2C#N)s1`, for which the cytotoxicity at 10 µM is -62.2%.

For the molecule `COc1cccc(CC2CCCN2CCCO)c1` (stereo unspecified), the cytotoxicity at 10 µM is -37.5%.

On to `CN(CC1CCN(CCO)CC1)CC(O)c1ccc(F)c(F)c1` (stereo unspecified), for which the cytotoxicity at 10 µM was -51.5%.

As to `Cc1nc(CN2CCC23CCN(Cc2ccco2)CC3)cs1`, the cytotoxicity at 10 µM was -114%.

Regarding `O=C1CC[C@@H]2[C@@H](CCN2S(=O)(=O)C2CC2)N1CC1CC1`, the cytotoxicity at 10 µM was -79.4%.

With `Cn1c2c(ccc1=O)CC(NC(=O)c1ccsc1)CC2` (stereo unspecified), the cytotoxicity at 10 µM is -1.87%.

Consider `CCN1CCOCC2(C1)CN(C(=O)c1c(C)noc1C)CCO2` (stereo unspecified), for which the cytotoxicity at 10 µM worked out at 13.8%.

`C[C@@H]1CN(C(=O)[C@H]2CCCO2)C[C@]12CCN(c1ccsc1)C2=O`: the cytotoxicity at 10 µM was -77.8%.

Take `O=C(c1ccncc1)N1CCc2ncnc(C3CCOC3)c2CC1` (stereo unspecified): the cytotoxicity at 10 µM is -73.2%.

For `COCC(=O)N1CCO[C@H]2[C@H](OC)CC[C@@H]21`, the cytotoxicity at 10 µM turned out to be 6.61%.

On to `c1ccc(C[C@H]2CN(Cc3nccs3)CC[C@H]2OCC2CC2)cc1`, for which the cytotoxicity at 10 µM was found to be 5.27%.

On to `O=C(CC1CC1)N1CCC2(CC1)CN(c1ncccn1)CCO2`, for which the cytotoxicity at 10 µM was determined as 1.49%.

Consider `O=C(NCCn1cccc1)C(c1cccnc1)N1CCCC1` (stereo unspecified), for which the cytotoxicity at 10 µM is -54.5%.

For `O=C(Nc1ccc2scnc2c1)N1CCN([C@H]2CCCC[C@@H]2O)CC1`, the cytotoxicity at 10 µM was -53.6%.

As to `O=C(C1CCCC1)N1CCC(Nc2ccncn2)CC1`, the cytotoxicity at 10 µM was -57.7%.

On to `CCn1c(C)nnc1SCCNC(=O)c1cnc(N(C)C)nc1C`, for which the cytotoxicity at 10 µM worked out at 6.9%.

`CCOc1ncccc1Cn1cc(-c2ccc(CO)o2)nn1`: the cytotoxicity at 10 µM was -1.91%.

As for `CNc1ccnc(NCCC(=O)Nc2ccccc2OC)n1`, the cytotoxicity at 10 µM is -1.62%.

Turning to `CCn1ncnc1CN(CCOC)Cc1ccc(C)cc1`, the cytotoxicity at 10 µM was -40.2%.

In the case of `Cc1nn(C)cc1-c1ccnc(N(C)Cc2ccon2)n1`, the cytotoxicity at 10 µM was -8.71%.

For the molecule `CCCC(=O)Nc1cc2c(cc1OC)NC(=O)CC2c1ccc(CC)o1` (stereo unspecified), the cytotoxicity at 10 µM worked out at 2.01%.

As for `CN1CCN(CCC(F)(F)C(F)F)CC12CCNC(=O)CC2` (stereo unspecified), the cytotoxicity at 10 µM was -39.7%.

Consider `CCOCCn1c(=O)n(Cc2ccccc2F)c2cc(C(=O)O)cnc21`, for which the cytotoxicity at 10 µM was -6.46%.

With `CSCCNC(=O)c1coc(COc2ccc(F)cc2)n1`, the cytotoxicity at 10 µM was 1.75%.

`CN(C)S(=O)(=O)N1CCCC(CCC(=O)Nc2ccc(Cl)cc2)C1` (stereo unspecified): the cytotoxicity at 10 µM is -12.5%.

On to `Cc1nc(C)c(C(=O)N2CCc3[nH]nc(COc4ccccc4)c3C2)s1`, for which the cytotoxicity at 10 µM is -3.09%.

As for `CN1CC(c2ccccc2)CC2(CCN(Cc3ncc[nH]3)CC2)C1` (stereo unspecified), the cytotoxicity at 10 µM is -1.21%.

Turning to `CNC(=O)c1ccc(C2CN(C(=O)c3cncs3)CCO2)nc1` (stereo unspecified), the cytotoxicity at 10 µM was -2.7%.

As for `c1ccc(Oc2ccc(CNCC3CNc4ccnn4C3)cn2)cc1` (stereo unspecified), the cytotoxicity at 10 µM is -15.6%.

As for `Clc1cccc(-c2nc(CNC3CCc4ncnn4C3)co2)c1` (stereo unspecified), the cytotoxicity at 10 µM came out at 2.56%.

Turning to `Cc1nnc2n1CCN(C(=O)c1cc(C)n(-c3cccnc3)c1C)C2`, the cytotoxicity at 10 µM is -6.63%.

For `Cc1ccc(NC2CCN(C(=O)Cc3cccs3)CC2)nn1`, the cytotoxicity at 10 µM was -6.8%.

Take `Cc1noc(CN(Cc2cccs2)C2CCS(=O)(=O)C2)n1` (stereo unspecified): the cytotoxicity at 10 µM was -3.21%.

With `Cc1nn(C)c(N(C)C)c1CNCCC(=O)NC1CCCCC1`, the cytotoxicity at 10 µM was -13.4%.

Take `Cc1nc(CNCc2c(C(C)C)nn(C)c2N2CCOCC2)cs1`: the cytotoxicity at 10 µM is -2.51%.

Consider `O=C(c1ccccc1OC1CCCC1)N1CCCC(n2cncn2)C1` (stereo unspecified), for which the cytotoxicity at 10 µM was -0.0581%.

On to `Cc1noc(C)c1CNC(=O)c1ccc(NC2CC2)nc1`, for which the cytotoxicity at 10 µM was -3.91%.

For the molecule `CC(C)OCCC(=O)N(C)CCCc1cc(-c2ccccc2)no1`, the cytotoxicity at 10 µM was -15.3%.

For `CC(=O)N(Cc1ncc(C(C)C)o1)C1CCN(CCn2cccn2)C1` (stereo unspecified), the cytotoxicity at 10 µM was -4.89%.

Consider `Cc1ccccc1CNC(=O)CN1CCN(Cc2nccn2C)CC1`, for which the cytotoxicity at 10 µM was -5.75%.

Consider `Cc1noc(CN2CCC(c3ccnn3CCO)CC2)n1`, for which the cytotoxicity at 10 µM is -9.62%.

For `Cn1c(CN2CCCC2c2noc(C3CC3)n2)cc(=O)n(C)c1=O` (stereo unspecified), the cytotoxicity at 10 µM worked out at 4.04%.

Consider `Cc1cnn(CC2CCCCN2C(=O)CN(C)C2CC2)c1` (stereo unspecified), for which the cytotoxicity at 10 µM was -1.23%.

For `CNS(=O)(=O)c1cccc(CNC(=O)c2c(C)oc(C)c2C)c1`, the cytotoxicity at 10 µM was -1.3%.

In the case of `CN(C)[C@@H]1CN(Cc2ccccc2O)C[C@H]1c1cn(C)c2ccccc12`, the cytotoxicity at 10 µM came out at 6.6%.

As for `Cc1nn(CCC#N)c(C)c1CCC(=O)N(C)C`, the cytotoxicity at 10 µM was -7.33%.

`Cc1nc2c(c(NC(C)C)n1)CCN(Cc1cccnc1)CC2`: the cytotoxicity at 10 µM was 6.4%.

In the case of `O=C(c1ccccc1-c1ccccc1)N1C[C@@H]2CNC[C@]2(C(=O)O)C1`, the cytotoxicity at 10 µM is -0.265%.

Regarding `Cc1cccc(CN2CCc3[nH]nc(C(=O)N4CCNC(=O)C4)c3C2)n1`, the cytotoxicity at 10 µM was determined as 18.2%.

Consider `Cc1n[nH]cc1CNC1CCN(c2ccccc2)CC1`, for which the cytotoxicity at 10 µM was -52.2%.

Take `CC[C@@H]1N(CC2CCOCC2)CCC[C@]12CCC(=O)N2`: the cytotoxicity at 10 µM amounted to 18.1%.

On to `Cc1ccc(C(=O)N2CCC3(CC2)CN(c2ccccn2)CCO3)cc1`, for which the cytotoxicity at 10 µM is -75.4%.

For `O=C(NC1CC2(CCN(CCO)CC2)c2ccccc21)c1ccncc1` (stereo unspecified), the cytotoxicity at 10 µM is -9.54%.

Consider `Cn1cc(CN2CCCC3(CCN(C(=O)c4cnccn4)C3)C2)cn1` (stereo unspecified), for which the cytotoxicity at 10 µM was -69.6%.

In the case of `CN(C)CCN1C(=O)CC[C@@H]2[C@H]1CCN2Cc1cccc(C#N)c1`, the cytotoxicity at 10 µM is -89.1%.

As to `c1ccc(O[C@H]2CO[C@@]3(CCCN(Cc4nccs4)C3)C2)nc1`, the cytotoxicity at 10 µM is -71.3%.

Regarding `O=C(c1ccco1)N1C[C@H]2CCCN(CC3CCOCC3)[C@H]2C1`, the cytotoxicity at 10 µM was -0.285%.

As for `Cc1nc(C2(O)CCCNCC2)sc1CCOc1ccccc1` (stereo unspecified), the cytotoxicity at 10 µM is -28.5%.

For `O=C1CC[C@H]2[C@H](CCN2c2ncc(F)cn2)N1c1ccccc1`, the cytotoxicity at 10 µM amounted to 5.86%.

`Cc1cccc(N2CC[C@@H]3CN(C(=O)c4ccco4)CCO[C@@H]3C2)n1`: the cytotoxicity at 10 µM is 10.5%.

As to `O=C(c1ccccc1)N1C[C@@H]2CCCO[C@@H]2[C@H](N2CCOCC2)C1`, the cytotoxicity at 10 µM is -8.81%.

Turning to `CCN1CCc2c(sc3c2C(=O)NC(C=Cc2ccco2)N3)C1` (stereo unspecified), the cytotoxicity at 10 µM is -1.07%.
